According to ChEMBL document CHEMBL2331435, “Structure-activity relationship study of vitamin k derivatives yields highly potent neuroprotective agents” (J Med Chem, 2013):
Calls of active or inactive are those of the source. The calls are words filed in the database; no cut-off is given here.

Assays:
[1] = test system: HT-22; assay: Neuroprotective activity in mouse HT22 cells assessed as prevention from tBuOOH-induced oxidative cell death after 3 hrs by MTS assay; type: functional, cell-based
Summary of the method: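 HT22 cells were seeded at 5.0 × 10^3 per well and cultured overnight, then exposed to 50 μM t-BuOOH (final) plus compound for 3 h. Medium was removed, cells were washed with HBSS and returned to normal medium. MTS was added 24 h after initial treatment, absorbance was read at 490 nm after 2 h, and viability was expressed as percent of untreated cells.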

[2] = Neurotoxicity in mouse HT22 cells assessed as cell viability after 24 hrs by MTS assay; type: toxicity, cell-based, HT-22; conditions: read-out: TC50
Summary of the method: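 HT22 cells were seeded at 5.0 × 10^3 per well, cultured overnight, and treated with a range of compound concentrations without glutamate for 24 h. MTS was added for 2 h and absorbance read at 490 nm. Viability was expressed as percent of untreated cells, and TC50 was fit from titration curves (7- or 12-point, n = 3–4).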

[3] = Therapeutic index, ratio of cytotoxic TC50 for mouse HT22 cells to neuroprotective PD50 for mouse HT22 cells; type: cell-based, HT-22; conditions: read-out: TI
[4] = test system: Radical scavenging activity; assay: Antioxidant activity assessed as DPPH free radical scavenging activity at 20 uM; type: functional
Summary of the method: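 Test agents at 20 μM final, added to 100 μM DPPH in methanol; absorbance at 517 nm monitored immediately for 10 min. Trolox and ascorbic acid served as positive controls, and the rate of absorbance loss was taken as antioxidant potency.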

[5] = test system: HT-22; assay: Neuroprotective activity in mouse HT22 cells assessed as prevention from glutamate-induced oxidative cell death by MTS assay; type: functional
Summary of the method: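 HT22 cells grown in high-glucose DMEM with 10% FBS and antibiotic-antimycotic at 37°C, 5% CO2. Seeded at 5.0 × 10^3 cells/well overnight, then given 10 mM glutamate (final) plus compound from DMSO stock. MTS added 24 h after treatment, 2 h at 37°C, A490 read. Viability taken as % of untreated cells. PC50 from 12-point titrations; experiments repeated at least four times.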

[6] = target: T1, Serine/threonine-protein phosphatase PGAM5, mitochondrial (Mus musculus) (UniProt Q8BX10); assay: Inhibition of glutamate-induced increase in lower band of PGAM5 in mouse HT22 cells at 500 nM after 16 hrs by Western blotting analysis; type: cell-based; conditions: HT-22
T1 sequence (whole entry): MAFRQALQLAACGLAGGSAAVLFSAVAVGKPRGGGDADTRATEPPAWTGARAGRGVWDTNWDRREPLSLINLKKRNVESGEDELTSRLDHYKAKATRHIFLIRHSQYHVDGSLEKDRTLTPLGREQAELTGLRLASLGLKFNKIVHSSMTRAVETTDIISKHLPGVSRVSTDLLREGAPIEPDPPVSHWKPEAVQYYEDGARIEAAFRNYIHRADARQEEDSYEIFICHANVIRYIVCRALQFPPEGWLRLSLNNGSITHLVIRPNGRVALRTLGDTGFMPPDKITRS
Summary of the method: (§1)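 HT22 cells were treated with 10 mM glutamate plus compound for 16 h, harvested, and lysed in low-salt buffer (50 mM Tris-HCl pH 7.4, 150 mM NaCl, 10% glycerol, Triton X-100, protease/phosphatase inhibitors) for 30 min with a brief sonication. Lysates were run on 4–12% gels and immunoblotted for phospho-Drp1 Ser637, total Drp1, PGAM5, actin and α-tubulin, then analyzed by densitometry.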

[7] = target: Dynamin-1-like protein (Mus musculus) (UniProt Q8K1M6); assay: Inhibition of glutamate-induced decrease in DRP1 phosphorylation at serine 637 in mouse HT22 cells at 500 nM after 16 hrs by Western blotting analysis; type: cell-based; conditions: HT-22; summary of the method: as §1
Dynamin-1-like protein (Mus musculus), sequence (Q8K1M6 whole entry): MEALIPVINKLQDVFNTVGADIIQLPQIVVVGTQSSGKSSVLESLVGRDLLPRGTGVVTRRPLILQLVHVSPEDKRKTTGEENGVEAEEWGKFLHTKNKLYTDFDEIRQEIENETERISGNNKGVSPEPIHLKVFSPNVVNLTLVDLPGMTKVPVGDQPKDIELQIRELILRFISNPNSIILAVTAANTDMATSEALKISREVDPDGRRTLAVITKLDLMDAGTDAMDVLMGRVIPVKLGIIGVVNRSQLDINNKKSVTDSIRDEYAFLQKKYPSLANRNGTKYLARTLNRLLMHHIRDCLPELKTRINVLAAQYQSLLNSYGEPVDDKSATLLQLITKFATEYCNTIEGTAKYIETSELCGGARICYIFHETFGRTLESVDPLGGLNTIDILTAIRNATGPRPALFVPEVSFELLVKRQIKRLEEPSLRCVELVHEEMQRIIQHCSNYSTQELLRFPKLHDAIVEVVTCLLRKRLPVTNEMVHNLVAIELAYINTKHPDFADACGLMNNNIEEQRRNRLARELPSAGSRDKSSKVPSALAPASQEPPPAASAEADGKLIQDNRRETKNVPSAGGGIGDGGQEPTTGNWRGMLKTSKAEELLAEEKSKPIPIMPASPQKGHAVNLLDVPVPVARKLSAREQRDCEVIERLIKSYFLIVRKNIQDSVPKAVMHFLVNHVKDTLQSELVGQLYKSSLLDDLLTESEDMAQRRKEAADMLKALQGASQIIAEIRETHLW

[8] = test system: HT-22; assay: Antioxidant activity in mouse HT22 cells assessed as upregulation of NQO1 protein expression 8 hrs by Western blotting analysis; type: functional, cell-based
[9] = test system: HT-22; assay: Antioxidant activity in mouse HT22 cells assessed as upregulation of HO1 protein expression 8 hrs by Western blotting analysis; type: functional, cell-based
[10] = test system: HT-22; assay: Neuroprotective activity in mouse HT22 cells assessed as reduction of glutamate-induced mitochondrial fragmentation at 250 nM after 8 hrs by Mitotracker DR staining-based fluorescence microscopic analysis; type: functional, cell-based
Summary of the method: (§2)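 HT22 cells were given 10 mM glutamate plus compound for 8 h, then co-stained with MitoSOX Red (5 μM final) and Mitotracker Deep Red (10 nM final) for 20 min. Cells were washed twice with HBSS and imaged live by fluorescence microscopy in HBSS.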

[11] = test system: HT-22; assay: Neuroprotective activity in mouse HT22 cells assessed as reduction of glutamate-induced mitochondrial superoxide generation at 250 nM after 8 hrs by MitoSOX RED staining-based fluorescence microscopic analysis; type: functional, cell-based; summary of the method: as §2
[12] = test system: HT-22; assay: Antioxidant activity in mouse HT22 cells assessed as upregulation of NQO1 gene expression at 250 nM after 16 hrs by qRT-PCR analysis in the absence of glutamate; type: functional, cell-based
Summary of the method: (§3)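 HT22 cells were seeded at 3.0 × 10^5 per well and cultured overnight, then treated with or without 10 mM glutamate plus compound (DMSO stock) for 16 h. Cells were trypsinized and washed in cold Ca/Mg-free HBSS. HO-1 and NQO-1 mRNA were measured by qRT-PCR with β2-microglobulin as reference gene, and fold change was calculated by the Livak method.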

[13] = test system: HT-22; assay: Antioxidant activity in mouse HT22 cells assessed as upregulation of HO1 gene expression at 250 nM after 16 hrs by qRT-PCR analysis in the absence of glutamate; type: functional, cell-based; summary of the method: as §3
[14] = test system: HT-22; assay: Antioxidant activity in mouse HT22 cells assessed as reduction in glutamate-induced upregulation of HO1 gene expression at 250 nM after 16 hrs by qRT-PCR analysis relative to untreated control; type: functional, cell-based; summary of the method: as §3
[15] = test system: HT-22; assay: Antioxidant activity in mouse HT22 cells assessed as reduction in glutamate-induced upregulation of NQO1 gene expression at 250 nM after 16 hrs by qRT-PCR analysis relative to glutamate-treated control; type: functional, cell-based; summary of the method: as §3
[16] = test system: HT-22; assay: Antioxidant activity in mouse HT22 cells assessed as prevention of glutamate-induced intracellular accumulation of free radicals at 250 nM after 8 hrs by spectrofluorometric analysis; type: functional, cell-based
Summary of the method: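 HT22 cells were seeded at 5.0 × 10^3 per well and cultured overnight, then given 10 mM glutamate plus compound for 8 h. Rho123 was added at 5 μM final for 20 min, cells were washed twice with HBSS, and oxidized Rho123 fluorescence was read at 500 nm excitation and 536 nm emission.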

[17] = test system: HT-22; assay: Antioxidant activity in mouse HT22 cells assessed as reduction in glutamate-induced upregulation of HO1 gene expression at 250 nM after 16 hrs by qRT-PCR analysis relative to glutamate-treated control; type: functional, cell-based; summary of the method: as §3

SMILES	CC50 at 24 h [2]	selectivity ratio [3]	PD50 [5]	further results
COC1=C(OC)C(=O)C(C/C=C(\C)CC/C=C(\C)CC/C=C(\C)CC/C=C(\C)CC/C=C(\C)CC/C=C(\C)CC/C=C(\C)CC/C=C(\C)CC/C=C(\C)CCC=C(C)C)=C(C)C1=O	–	–	–	Activity [1]: inactive
COc1ccc(CNC2=CC(=O)c3ccccc3C2=O)cc1	> 100 µM	877	–	–
O=C1O[C@H]([C@@H](O)CO)C(O)=C1O	–	–	–	Activity [4]: Active
CN(C)C1=CC(=O)c2ccccc2C1=O	> 100 µM	> 407	246 nM	–
O=C1C=C(Nc2ccccc2)C(=O)c2ccccc21	7 µM	109	64 nM	–
O=C1C=C(NCc2ccncc2)C(=O)c2ccccc21	80 µM	1110	72 nM	–
O=C1C=C(NCc2ccc(Cl)cc2)C(=O)c2ccccc21	> 100 µM	> 1700	59 nM	–
Cc1ccc(CNC2=CC(=O)c3ccccc3C2=O)cc1	> 100 µM	> 1520	66 nM	–
CC1=C(N)C(=O)c2ccccc2C1=O	54 µM	31	–	–
CNC1=CC(=O)c2ccccc2C1=O	> 100 µM	74	–	–
CCNC1=CC(=O)c2ccccc2C1=O	81 µM	106	–	–
CC(C)=CCC/C(C)=C/CC/C(C)=C/CC/C(C)=C/CC1=C(C)C(=O)c2ccccc2C1=O [MENATETRENONE]	> 100 µM	–	432 nM	inhibition [6]: Active; inhibition [7]: Active; Activity [1]: Active; Activity [8]: inactive; Activity [9]: inactive; Activity [10]: Active; Activity [11]: Active; Activity [12]: inactive; Activity [13]: inactive; Activity [14]: inactive; Activity [15]: inactive; Activity [4]: inactive; Activity [16]: Active; Activity [17]: Active
O=C1C=C(NCC2CCCCC2)C(=O)c2ccccc21	> 100 µM	> 1850	54 nM	–
O=C1C=C(NCc2cccnc2)C(=O)c2ccccc21	37 µM	172	–	–
O=C1C=CC(=O)c2ccccc21 [NAPHTHOQUINONE]	19 µM	12	–	–
O=C1C=C(NCc2ccccn2)C(=O)c2ccccc21	50 µM	54	–	–
COC(=O)c1ccc(CNC2=CC(=O)c3ccccc3C2=O)cc1	> 100 µM	431	–	–
